Results taken from ChEMBL document CHEMBL1156597, “Structure-activity relationship of kahalalide F synthetic analogues” (J Med Chem, 2008).

Tests used:
[1] = tested on: LoVo; assay: Cytotoxicity against human LoVo cells after 48 hrs by SRB assay; type: functional; details: for CC50: read-out: LC50 (the source's name)
[2] = tested on: LNCaP; assay: Cytotoxicity against human LNcaP cells after 48 hrs by SRB assay; type: functional; details: for CC50: read-out: LC50 (the source's name)
Outline: (§1)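 Cells grown in RPMI 1640 with 10% FBS and penicillin/streptomycin at 37 °C and 5% CO₂, trypsinized, then seeded at 5 × 10³/well. After 18 h drug-free attachment, samples in DMSO/EtOH/PBS (0.5:0.5:99) were added for 48 h continuous exposure. Cells were fixed with cold TCA (1 h, 4 °C) and stained with SRB (10 min). Tris-solubilized stain read at 490 nm. Triplicate wells, mean ± SD; GI₅₀ derived.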

[3] = tested on: SK-MEL-28; assay: Cytotoxicity against human SK-MEL-28 cells after 48 hrs by SRB assay; type: functional, cell-based; details: Homo sapiens, SK-MEL-28, 48 h; for CC50: read-out: LC50 (the source's name); outline: as §1
[4] = tested on: SK-BR-3; assay: Cytotoxicity against human SKBR3 cells after 48 hrs by SRB assay; type: functional; details: SK-BR-3, 48 h; for CC50: read-out: LC50 (the source's name); outline: as §1
[5] = tested on: PANC-1; assay: Cytotoxicity against human PANC1 cells after 48 hrs by SRB assay; type: functional; details: PANC-1, 48 h; for CC50: read-out: LC50 (the source's name); outline: as §1
[6] = Cytotoxicity against human HeLa-APL cells after 48 hrs by SRB assay; type: functional; outline: as §1
[7] = tested on: HeLa; assay: Cytotoxicity against human HeLa cells after 48 hrs by SRB assay; type: functional; details: for CC50: read-out: LC50 (the source's name); outline: as §1
[8] = tested on: DU-145; assay: Cytotoxicity against human DU145 cells after 48 hrs by SRB assay; type: functional, cell-based; details: Homo sapiens, DU-145, 48 h; for CC50: read-out: LC50 (the source's name); outline: as §1
[9] = tested on: HT-29; assay: Cytotoxicity against human HT29 cells after 48 hrs by SRB assay; type: functional, cell-based; details: Homo sapiens, HT-29, 48 h; for CC50: read-out: LC50 (the source's name); outline: as §1
[10] = Cytotoxicity against human IGROV-ET cells after 48 hrs by SRB assay; type: functional; details: for CC50: read-out: LC50 (the source's name); outline: as §1
[11] = tested on: LoVo; assay: Cytotoxicity against human doxorubicin resistant LoVo cells after 48 hrs by SRB assay; type: functional; details: for CC50: read-out: LC50 (the source's name); outline: as §1
[12] = Cytotoxicity against human IGROV cells after 48 hrs by SRB assay; type: functional; details: for CC50: read-out: LC50 (the source's name); outline: as §1
[13] = tested on: A549; assay: Cytotoxicity against human A549 cells after 48 hrs by SRB assay; type: functional, cell-based; details: Homo sapiens, A549, 48 h; outline: as §1
[14] = tested on: K562; assay: Cytotoxicity against human K562 cells after 48 hrs by SRB assay; type: functional; details: K562, 48 h; for CC50: read-out: LC50 (the source's name); outline: as §1

C/C=C1\NC(=O)[C@H](Cc2ccccc2)NC(=O)[C@@H](C(C)C)NC(=O)[C@@H]([C@H](C)CC)NC(=O)[C@H](NC(=O)[C@H](NC(=O)[C@H](CCCN)NC(=O)[C@H]2CCCN2C(=O)[C@H](NC(=O)[C@@H](NC(=O)CNC(=O)[C@H](NC(=O)CCCC(C)C)C(C)C)C(C)C)C(C)C)[C@H](C)CC)[C@H](C)OC(=O)[C@H](C(C)C)NC1=O
GI50 [1]: 597 nM
TGI [1]: 1130 nM
CC50 [1]: 828 nM
GI50 [2]: 233 nM
TGI [2]: 988 nM
CC50 [2]: 988 nM
GI50 [3]: 283 nM
GI50 ([3]; read-out: GI50): 205 nM
CC50 [3]: 717 nM
TGI [4]: 819 nM
GI50 ([4]; read-out: GI50): 629 nM
CC50 [4]: 512 nM
GI50 [5]: 515 nM
TGI [5]: 1070 nM
CC50 [5]: 1990 nM
GI50 [6]: 230 nM
LC50 (concentration giving 50% net cell kill) [6]: 684 nM
TGI [6]: 421 nM
GI50 [7]: 250 nM
TGI [7]: 471 nM
CC50 [7]: 755 nM
GI50 [8]: 994 nM
GI50 ([8]; read-out: GI50): 572 nM
CC50 [8]: 1360 nM
GI50 [9]: 893 nM
TGI [9]: 1850 nM
CC50 [9]: 796 nM
GI50 [10]: 232 nM
GI50 ([10]; read-out: GI50): 197 nM
CC50 [10]: 566 nM
GI50 [11]: 2390 nM
TGI [11]: 3040 nM
CC50 [11]: 3850 nM
GI50 [12]: 83.7 nM
GI50 ([12]; read-out: GI50): 80.7 nM
CC50 [12]: 139 nM
GI50 [13]: 622 nM
GI50 ([13]; read-out: GI50): 524 nM
GI50 [14]: 129 nM
TGI [14]: 208 nM
CC50 [14]: 744 nM

C/C=C1\NC(=O)[C@H](Cc2ccccc2)NC(=O)[C@@H](C(C)C)NC(=O)[C@@H]([C@H](C)CC)NC(=O)[C@H](NC(=O)[C@H](NC(=O)[C@H](CCCN)NC(=O)[C@H]2CCCN2C(=O)[C@H](NC(=O)[C@@H](NC(=O)[C@H](CCC(=O)O)NC(=O)[C@H](NC(=O)CCCC(C)C)C(C)C)C(C)C)C(C)C)[C@H](C)CC)[C@H](C)OC(=O)[C@H](C(C)C)NC1=O
CC50 [1]: 292 nM
GI50 [2]: 1070 nM
TGI [2]: 949 nM
CC50 [2]: 838 nM
CC50 [3]: 1470 nM
CC50 [4]: 356 nM
CC50 [5]: 1740 nM
GI50 [6]: 2060 nM
LC50 (concentration giving 50% net cell kill) [6]: 956 nM
TGI [6]: 1890 nM
GI50 [7]: 2550 nM
TGI [7]: 2500 nM
CC50 [7]: 1100 nM
TGI [8]: 2630 nM
GI50 ([8]; read-out: GI50): 2480 nM
CC50 [8]: 1370 nM
CC50 [9]: 422 nM
GI50 [10]: 849 nM
GI50 ([10]; read-out: GI50): 1130 nM
CC50 [10]: 639 nM
CC50 [11]: 294 nM
GI50 [12]: 498 nM
GI50 ([12]; read-out: GI50): 857 nM
CC50 [12]: 483 nM
LC50 [13]: 7.08 µM
TGI [13]: 1450 nM
GI50 ([13]; read-out: GI50): 1630 nM
CC50 [14]: 1960 nM

C/C=C1\NC(=O)[C@H](Cc2ccccc2Cl)NC(=O)[C@@H](C(C)C)NC(=O)[C@@H]([C@H](C)CC)NC(=O)[C@H](NC(=O)[C@H](NC(=O)[C@H](CCCN)NC(=O)[C@H]2CCCN2C(=O)[C@H](NC(=O)[C@@H](NC(=O)[C@@H](NC(=O)[C@H](NC(=O)CCCC(C)C)C(C)C)[C@@H](C)O)C(C)C)C(C)C)[C@H](C)CC)[C@H](C)OC(=O)[C@H](C(C)C)NC1=O
GI50 [1]: 43.4 nM
TGI [1]: 63.5 nM
CC50 [1]: 111 nM
GI50 [2]: 92.8 nM
TGI [2]: 359 nM
CC50 [2]: 832 nM
GI50 [3]: 638 nM
GI50 ([3]; read-out: GI50): 386 nM
CC50 [3]: 1050 nM
GI50 [4]: 56.8 nM
GI50 ([4]; read-out: GI50): 54.9 nM
CC50 [4]: 111 nM
GI50 [5]: 1510 nM
TGI [5]: 1700 nM
CC50 [5]: 1700 nM
GI50 [6]: 312 nM
LC50 (concentration giving 50% net cell kill) [6]: 931 nM
TGI [6]: 533 nM
GI50 [7]: 274 nM
TGI [7]: 506 nM
CC50 [7]: 889 nM
GI50 [8]: 391 nM
GI50 ([8]; read-out: GI50): 180 nM
CC50 [8]: 670 nM
GI50 [9]: 89 nM
TGI [9]: 113 nM
CC50 [9]: 144 nM
GI50 [10]: 142 nM
GI50 ([10]; read-out: GI50): 97.3 nM
CC50 [10]: 196 nM
GI50 [11]: 44.3 nM
TGI [11]: 46.9 nM
CC50 [11]: 85.1 nM
GI50 [12]: 118 nM
GI50 ([12]; read-out: GI50): 72.3 nM
CC50 [12]: 204 nM
GI50 [13]: 659 nM
LC50 [13]: 1.04 µM
GI50 ([13]; read-out: GI50): 418 nM
GI50 [14]: 1850 nM
TGI [14]: 1850 nM
CC50 [14]: 1850 nM
